High-throughput results (PubChem)
Shown are actives, neighbours in structure and some others; about 1.8% of the full set was active somewhere.
Bfl-1 A1 inh: caspase 3/7 activation in MEF A1-2A-BIM cells, primary screen, A1 inhibitor project, cell-based, luminescence, HTS; caspase activation, % (concentration not given with the values); Caspase-Glo 3/7 luminescence, 3 h; percent of clofoctol response, vehicle zero; actives 0.066% (n = 330,000);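 active = over half of replicate activation scores above 10%, or exactly half above 10 with the replicate mean above 10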
ATG4B inhibitor: ATG4B protease inhibitors, primary screen, biochemical, fluorescence, uHTS; ATG4B cleavage of LC3-PLA2, NBD-HPC fluorescence, 1 h; actives 0.51% (n = 340,000); Cysteine protease ATG4B (Homo sapiens), Q9Y4P1; inhibition, % at 8.33 µM; in the data active = inhibition above about 40%
Target sequence (Q9Y4P1 whole entry, looked up): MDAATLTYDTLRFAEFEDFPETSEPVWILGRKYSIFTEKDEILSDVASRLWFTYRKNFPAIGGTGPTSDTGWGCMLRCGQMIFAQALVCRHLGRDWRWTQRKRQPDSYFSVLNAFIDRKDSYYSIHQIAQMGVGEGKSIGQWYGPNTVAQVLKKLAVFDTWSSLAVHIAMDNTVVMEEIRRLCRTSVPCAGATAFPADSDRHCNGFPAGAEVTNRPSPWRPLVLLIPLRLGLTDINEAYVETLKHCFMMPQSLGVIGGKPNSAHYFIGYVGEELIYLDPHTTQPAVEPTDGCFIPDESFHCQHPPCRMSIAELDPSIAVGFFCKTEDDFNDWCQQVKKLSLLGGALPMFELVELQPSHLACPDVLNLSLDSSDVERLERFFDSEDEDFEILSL
LANA-H2B inh: blockers of LANA interaction with H2A/H2B – biochemical, FP readout, HTS, primary screen. Protein LANA1 (Human herpesvirus 8 type P (isolate GK18)), Q9QR71. cell-free LANA-H2A/H2B peptide, fluorescence polarization. inhibition, % (test concentration not listed). actives 0.6% (n = 320,000); in the data active = inhibition mostly above about 10%, no sharp cut-off; inactive = mostly below about 6.7%
HDAC3 inhib: HDAC3 deacetylase inhibitors, primary screen, biochemical, fluorescence, cell-free homogeneous; inhibition, % at 8.3 µM; recombinant HDAC3, fluorogenic peptide/trypsin coupled; actives 0.15% (n = 320,000); in the data active = inhibition above about 26%, passing the limit was not always enough
AI-2 QS mod: Vibrio harveyi AI-2 quorum sensing modulators, primary screen, JMH597 strain, luminescence/OD600 ratio; actives 0.4% (n = 300,000); Vibrio harveyi JMH597 AI-2 luminescence/OD600 ratio, 9 h; hits give low values; strain lacks LuxN and CqsS sensors; 0 = neutral-control median; activity change, % at 7.5 µM; in the data active = activity change below about -75%, passing the limit was not always enough;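 note: luminescence divided by OD600 gain over 9 h not by final OD600 alone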
HKDC1 inhibitor: HKDC1 hexokinase inhibitors, primary screen, biochemical, fluorescence, uHTS; recombinant HKDC1, G6PDH/diaphorase resazurin coupled fluorescence; AID 493160, 2011; Q2TB90; inhibition, % at 20 µM; actives 0.16% (n = 340,000);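 active = inhibition above about 35% when tested at 20 µM, limit read from the data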;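 note: plate controls were DMSO wells with enzyme for no effect and DMSO wells lacking enzyme for full effect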
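Test system: Recombinant HKDC1 (HK5) hexokinase enzyme, produced in-house | Input: HKDC1 at 5 µg/mL | Buffer or medium: Tris pH 8.0 buffer with MgCl2, Tween-20, BSA, BME | Schedule: 90 min reaction incubation at room temperature, dark | Technique: Resazurin-to-resorufin fluorescence via G6PDH and diaphorase coupling, 525/613 nm | Controls: DMSO wells with and without enzyme mix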
Starred values were filed as active, the others as inactive; ? = inconclusive; / = no result given; + = active, no number; ! = a repeat was not active.

SMILES | Bfl-1 A1 inh | ATG4B inhibitor | LANA-H2B inh | HDAC3 inhib | AI-2 QS mod | HKDC1 inhibitor
CN1CCN(C2=C(NS(=O)(=O)c3cccs3)C(=O)c3ccccc3C2=O)CC1 | -0.1 | -4.0 | 0.1 | / | 7.7 | 11.5
CCOc1ccc(-c2c(C(=O)N/N=C/c3cccc(Br)c3)nnn2-c2nonc2N)cc1 | 0.0 | -7.0 | 20.4* | -2.2 | 22.9 | 2.7
CC(=O)Oc1cccc(/C=C2\Sc3ccccc3C2=O)c1 | -4.6 | -0.2 | 14.2* | 3.9 | 16.6 | 31.9
C[C@H]1c2cccc(O)c2C(O)=C2C(=O)C3(O)C(O)=C(C(N)=O)C(=O)[C@@H](N(C)C)[C@@H]3[C@@H](O)[C@@H]21 (stereo not given in full) | -0.3 | 32.2 | -2.1 | 3.9 | / | 8.4
CC(C)(C)c1ccc(C(=O)Oc2ccccc2CCC(=O)O)cc1 | 0.7 | 6.5 | 2.1 | -1.1 | 49.3 | -1.1
Cc1ccc(/C(O)=C/c2nc3cc(C)ccc3oc2=O)cc1 | -0.6 | 3.4 | 26.2* | 5.1 | 8.5 | -1.0
CCCC(=O)N1CCCC(c2nc(-c3cccc(OC)c3)no2)C1 (stereo not given) | -10.5 | -10.6 | 2.9 | -6.4 | 9.3 | -8.9
COc1ccc(N=Cc2cc(Cc3ccccc3Cl)cc([N+](=O)[O-])c2O)cc1OC | 0.6 | 94.4* | -1.9 | 1.8 | 3.3 | 14.4
CCCn1c(N)c(N2CCCCC2)c(=O)n(CC(=O)Nc2ccc(C(C)=O)cc2)c1=O | 0.9 | -1.2 | -0.9 | -6.0 | / | 0.6
CC1(c2ccc(OC(F)F)cc2)NC(=O)N(CC(=O)Nc2ccccc2)C1=O (stereo not given) | 0.3 | -6.9 | -3.4 | 3.3 | -90.5* | -4.5
CC(C)CNc1ncnc2[nH]ncc12 | / | 6.2 | / | / | / | 2.5
O=C(CSc1nc2ccccc2c(=O)n1-c1ccccc1F)NC1CCS(=O)(=O)C1 (stereo not given) | -0.3 | -3.1 | 123.9* | 23.6 | / | -6.4
CC1CCCC(NC(=O)COC(=O)COc2cccc(F)c2)C1C (stereo not given) | 0.5 | -6.8 | 2.4 | 1.2 | / | -4.3
C=CC[C@H](CC(=O)N(CCO)Cc1ccccc1)C(=O)N[C@H](COC(=O)[C@@H](CC=C)CC(=O)OC(C)(C)C)Cc1ccccc1 | 1.2 | 14.3 | 3.1 | 29.6* | / | 3.6
Fc1ccc(CSc2nnc(-c3ccco3)o2)cc1 | 0.5 | -6.1 | 0.0 | -11.4 | ? | -4.6
COc1ccccc1C/C(N)=N/OC(=O)COc1cc(C)cc(C)c1C | 0.5 | 13.4 | 0.7 | 3.8 | 7.9 | 1.6
O=C(NCc1ccc2c(c1)OCO2)C1CCN(c2ncccn2)CC1 | 5.2* | -0.5 | 2.8 | -2.8 | 6.5 | 4.6
O=C(COC(=O)/C=C/c1cccc(Cl)c1)NC1CC1 | -0.1 | -32.3 | 19.0* | 1.0 | / | -1.3
CCOC(=O)COn1c(=O)c(-c2ccc(F)cc2)[n+]([O-])c2ccccc21 | -0.1 | -11.8 | -1.0 | -2.3 | 11.8 | -1.2
CN(CC(=O)OCC(=O)NCc1ccccc1)S(=O)(=O)c1ccc(F)cc1 | 0.1 | -37.5 | + | 4.2 | / | 0.1
O=C(O)CC1S/C(=N/N=C/c2ccccn2)NC1=O (stereo not given) | 0.7 | -2.2 | 23.6* | 7.6 | 12.2 | -11.0
O=C(Nc1ccccc1C(=O)N/N=C/c1ccco1)c1ccc(Cl)cc1 | -5.2 | -12.3 | + | 6.6 | 12.3 | -6.4
C=CC[C@H](CC(=O)N(CCO)Cc1ccccc1)C(=O)NC[C@H](OC(=O)[C@@H](CC=C)Cc1ccc(F)cc1)c1ccccc1 | -0.2 | 7.9 | 0.4 | 28.5* | / | 1.9
O=c1oc2ccccc2nc1/C=C(\O)c1ccccc1 | -0.4 | 3.2 | 2.6 | 3.3 | 10.0 | 3.0
CCN(CC)S(=O)(=O)c1cccc(NC(=O)COC(=O)c2cc(C)oc2C)c1 | 0.4 | -21.1 | 6.1 | 7.3 | 11.3 | -2.3
SMILES | Bfl-1 A1 inh | ATG4B inhibitor | LANA-H2B inh | HDAC3 inhib | AI-2 QS mod | HKDC1 inhibitor
O=C(c1cc(-c2ccc(Cl)cc2)n[nH]1)N1CCc2ccccc2C1 | 0.3 | 0.1 | -4.3 | 1.1 | 21.4 | -6.5
Cc1cc(CN2CCCC(C(=O)Nc3cccc(-n4cccn4)c3)C2)cc(C)c1O (stereo not given) | -0.5 | -0.2 | -0.9 | 4.9 | -6.5 | -3.8
CCCCCCCCNCCS(=O)(=O)NCc1ccc(OC)cc1 | / | / | / | / | / | 2.9
COc1cc(NC(=O)c2cccc(C)c2)ccc1NC(=O)c1cc2ccccc2o1 | 8.2* | 1.8 | 2.6 | 2.3 | 9.3 | -7.4
CCOc1cc(/C=C2\CCCc3c2nc2ccccc2c3C(=O)O)ccc1OC | 0.2 | 13.0 | 85.3* | 3.6 | -8.3 | 14.9
COc1ccc2[nH]c3c(c2c1)CCN1C(=O)C(CC(=O)NCC24CC5CC(CC(C5)C2)C4)C[C@H](C(=O)N2CCOCC2)[C@@]31CCC1CCCC1 (stereo not given in full) | / | / | / | / | / | 1.6
Cn1cnc([N+](=O)[O-])c1S(=O)(=O)Oc1ccc(Cl)cc1 | / | 1.4 | / | / | / | 6.4
O=C(O)CN1C(=O)/C(=C2\C(=O)N(Cc3ccccc3Cl)c3ccccc32)SC1=S | ? | 0.6 | 4.2 | 6.9 | 16.8 | 51.3*
Clc1ccsc1-c1ccnc(-n2cccc2)n1 | 0.4 | 8.3 | 0.8 | -0.4 | 31.1 | -7.1
CC(=O)Nc1ccc(NC(=O)Nc2ccc(C)cc2C)cc1 | 0.7 | 6.5 | 14.9* | 5.8 | 28.8 | 2.5
NNC(=S)NCc1ccccc1 | 0.0 | -3.2 | 1.6 | -2.4 | -2.5 | -7.1
O=C(CSc1nnc(COc2ccccc2)n1Cc1ccco1)c1ccc(F)cc1 | 0.2 | 12.3 | -2.0 | 6.1 | 6.2 | -4.2
N=C(N)c1ccc(OCCCCCOc2ccc(C(=N)N)cc2)cc1 | -0.6 | 1.2 | -2.9 | 61.0* | 16.7 | -2.6
N#Cc1c(-c2cccs2)nc(SCc2ccc(Cl)cc2)[nH]c1=O | / | 48.7* | / | / | 93.2 | -4.1
O=C1C(NS(=O)(=O)c2cccs2)=C(N2CCN(c3cccc(C(F)(F)F)c3)CC2)C(=O)c2ccccc21 | 0.3 | 63.7* | 2.9 | -1.5 | 17.8 | 13.2
O=C(Cc1cccc(NC(=O)C2CCCN(C(=O)C3CCCCC3)C2)c1)Nc1cccc(C(=O)N2CCOCC2)c1 (stereo not given) | / | -8.8 | / | / | / | -1.9
Cc1ccc(N2CC(C(=O)Nc3nnc(SCC(=O)NCC4CCCO4)s3)CC2=O)cc1C (stereo not given) | 1.2 | 1.9 | -2.2 | 3.2 | 16.6 | -3.8
CN(C)CCOc1ccccc1Cc1ccccc1 | -0.4 | 4.4 | 6.1* | 4.3 | 17.1 | 0.7
CCc1ccc(C(c2ccc(CC)cc2)C(Cl)Cl)cc1 | -0.5 | 3.2 | 23.5* | -7.0 | / | 2.3
CC1(C)O[C@@H](CC(=O)O)[C@]23CO[C@H](C(=O)[C@]4(C)C2CC[C@@]2(C)[C@H](c5ccoc5)OC(=O)C5O[C@]524)[C@@H]13 (stereo not given in full) | -0.6 | 3.6 | 0.8 | -5.1 | / | -7.5
O=C(Cn1ccc([N+](=O)[O-])n1)Nc1ccccn1 | 0.4 | -3.1 | 1.0 | -1.4 | 4.1 | 0.7
